Compound activity deposited in PubChem BioAssay by several laboratories.
This is a sample that favours compounds with a hit; in the whole collection about 2.4% have one here.
ANO1 activ – activates or potentiates the mouse TMEM16A chloride channel | AID 623877 | hit rate 0.3% among 340,000 | HEK293 TMEM16A/YFP-H148Q/I152L, iodide quench fluorescence; hits give low values | B-score at 10 µM;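 active = fluorescence-ratio B-score plate-corrected deviation score at least 3 library SD below zero, with starting fluorescence score within 5 deviations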;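 also: channel opened by trigger with iodide after compound preincubation; score built on the fluorescence ratio of max minus min over baseline; more negative score means more quench and so TMEM16A activation or potentiation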
ANO1 block – mouse TMEM16A channel inhibition, primary screen | Q8BHY3 | HEK293 TMEM16A/YFP iodide influx fluorescence, ionomycin | normalized B-score (activity score, 25-100; higher = stronger inhibition) at 10 µM | hit rate 1.2% among 310,000;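 active = ratio plate-corrected score three or more library SD toward inhibition, starting fluorescence score within five deviations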;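 also: score derived from kinetic fluorescence span divided by baseline fluorescence per well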
Apaf-1 inh – human Apaf-1 inhibition; O14727; inhibition, % at 20 µM; AID 489030; reconstituted apoptosome caspase-3 activity, DEVD-Rh110 fluorescence; hit rate 0.71% among 330,000; active = inhibition of at least 40% at 20 µM;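 also: plate controls were DMSO wells for no effect and DEVD-CHO caspase inhibitor wells for full effect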
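System – cell-free apoptosome with Apaf-1, procaspase-3 and caspase-9 · Buffer or medium – pH 7.5 Hepes buffer with CHAPS, BSA, DTT · Also added – cytochrome c with DEVD-Rh110 · Times – 30 min compound preincubation, 50 min activation, room temperature · Technique – Rh110 fluorescence intensity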
UBC13 inh – inhibitors of human UBC13 polyubiquitin chain formation | P61088 | TR-FRET | inhibition, % at 20 µM | hit rate 0.47% among 330,000 | AID 485273; in the data active = inhibition above about 45%, passing the limit was not always enough
FID counter – counter-screen for HCV NS3 helicase inhibitors: DNA intercalator displacement | DNA fluorescent intercalator displacement, fluorescence | inhibition, % at 7.9 µM | hit rate 0.17% among 290,000; in the data active = inhibition above about 37%;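 also: 0% = vehicle and 100% = reference compound; higher means more ethidium bromide displaced from hairpin DNA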
The depositor's hits bear a star; i = inactive; x = no result shown.

SMILES	ANO1 activ	ANO1 block	Apaf-1 inh	UBC13 inh	FID counter
O=C(CSc1nncn1-c1ccccc1)Nc1cc(F)ccc1F	i	i	1	0	-10
Cc1cc(C)cc(NC(=O)[C@H](NC(=O)[C@@H]2Cc3ccccc3CN2)c2ccccc2)c1	i	i	25	-3	25
O=C1C2=C(c3ccccc31)[N+](=O)C1CCCCC1N2[O-] (configuration not stated)	i	i	54*	-34	0
CC(=O)Nc1ccc(NC(=O)C(C)Sc2nc3ccccc3c(=O)n2Cc2ccco2)cc1 (configuration not stated)	i	i	-2	6	x
CCc1ccc(CN(C)C(=O)c2cc(COc3c(F)cccc3F)on2)cc1	-26*	i	9	-14	-18
Cc1ccc([N+](=O)[O-])cc1N=Nc1c(-c2ccc([N+](=O)[O-])cc2)[nH]n(C(N)=S)c1=O	-5.4*	x	x	x	-6
COc1cccc(NC(=O)c2cc(C(=O)Nc3cccc(OC)c3)n(C)n2)c1	i	i	41*	4	-22
CC(C)(C)OC(=O)C[C@H]1C/C=C\C[C@H](CC(=O)N(CCO)Cc2ccccc2)C(=O)NCCOC1=O	i	x	-7	-4	x
Cc1ccc(-c2noc(CCC(=O)N3CCN(c4cccc(C(F)(F)F)c4)CC3)n2)cc1	i	25*	42*	-8	-5
Cc1noc(/C=C/N(C)C)c1S(=O)(=O)N1CCCC(C(=O)Nc2ccc(F)cc2F)C1 (configuration not stated)	i	i	-3	-6	-37
Cc1ccc2c(C)c(C(=O)Nc3c(C)n(C)n(-c4ccccc4)c3=O)oc2c1	-19*	i	-3	13	-12
COc1ccc(C(=O)Nn2c(SCC(=O)c3ccccc3)nc3ccccc3c2=O)cc1	i	i	14	83*	-4
CC(C)[C@H](CO)Nc1nc(Nc2ccc(Cl)c(C(=O)O)c2)c2ncn(C(C)C)c2n1	i	i	44*	3	x
CC[C@]12c3[nH]c4ccc(OC)cc4c3CCN1C(=O)C(CC(=O)NC(C)(C)C)C[C@@H]2C(=O)N1CCN(C(=O)c2ccco2)CC1 (some centres not stated)	x	x	14	x	x
COc1cc(/C=C2/C(=O)N(c3ccccc3)N=C2C)ccc1OS(=O)(=O)c1ccccc1	x	i	95*	-46	-9
Nc1nn2c(-c3ccccc3)cc(=O)[nH]c2c1N=Nc1ccc(O)cc1	i	i	41*	-100	7
CCCCn1c(N)c(N(CC(C)C)C(=O)c2ccc(N3C(=O)c4ccccc4C3=O)cc2)c(=O)[nH]c1=O	i	i	2	-16	x
Cc1cn(CCOc2ccc(Cl)cc2)c(=O)[nH]c1=O	i	i	-3	6	-8
Cc1cc(Cl)ccc1OC(C)C(=O)Nc1ccc(C(=O)Nc2ccccc2C(=O)O)cc1 (configuration not stated)	i	100*	16	-23	6
N#Cc1ccccc1S(=O)(=O)c1ccccc1C(=O)Nc1ccccc1	i	i	8	0	12
Cc1coc2c1C(=O)C(=O)c1c-2ccc2c(C)cccc12	i	i	96*	-93	x
O=C(Nc1cccc(Cl)c1)c1cc(N=Nc2ccc([N+](=O)[O-])cc2Cl)ccc1O	-5.7*	100*	35	-105	14
CCCOc1ccccc1/C=C(\C#N)C(=O)Nc1cccnc1	i	i	-9	4	-2
CCCn1nc([N+](=O)[O-])c(C(C#N)c2nc3ccccc3s2)c(Cl)c1=O (configuration not stated)	i	100*	19	-118	-8
O=C(Nc1ccc(S(=O)(=O)Nc2cnc3ccccc3n2)cc1)c1ccc(Cl)cc1Cl	i	i	4	-4	x
SMILES	ANO1 activ	ANO1 block	Apaf-1 inh	UBC13 inh	FID counter
CC(C)CC(=O)Nc1nnc(S(=O)(=O)N2CCc3ccccc32)s1	i	i	9	-8	-14
Nc1nc(-c2ccc([N+](=O)[O-])cc2)cc(=O)[nH]1	i	x	x	x	x
CC1(C)CC(=O)C2=C(C1)OC1=C(C(=O)CC(C)(C)C1)C2c1ccc(O)c([N+](=O)[O-])c1	i	i	-3	-19	-12
CNCC[C@H](Oc1cccc2ccccc12)c1cccs1	i	i	27	18	41*
CC(Sc1nc(N)cc(=O)[nH]1)C(=O)NC1CCCCC1 (configuration not stated)	-9.7*	i	3	-16	-5
N#C/C(=N\Nc1ccc(S(=O)(=O)N2CCOCC2)cc1)C(N)=S	i	i	-10	-40	-2
O=C(COC(=O)C1CC2CCCC(C1)C2=O)NNC(=O)c1ccccc1F (configuration not stated)	i	i	-6	-3	x
CCc1cccc(NS(=O)(=O)c2ccc3c(c2)NC(=O)CO3)c1	i	i	15	5	-26
S=C(NCCSCc1ccc(Cl)c(Cl)c1)Nc1ccccc1	i	100*	17	6	-7
CCOC(=O)N/N=C(\C)c1ccc(OC(F)F)cc1OC(F)F	i	i	-21	-1	-6
Cc1nn(-c2ccccc2)c(N2CCCC2)c1/C=N/NC(=S)Nc1ccccc1F	i	i	9	0	-5
COc1cccc2c1C(=O)c1c(O)c3c(c(O)c1C2=O)C[C@@](O)(C(=O)CO)C[C@@H]3O[C@H]1C[C@H](N)[C@@H](O)[C@H](C)O1	i	i	56*	-161	x
N#Cc1ccc(C23CC4(C2)[C@H](CN(CC2CCCCC2)[C@@H]4c2ccccc2)C3c2ccc(C(F)(F)F)cc2)cc1 (some centres not stated)	x	x	42*	4	x
CCOc1ccc(C(C)NC(=O)c2ccc3c(c2)NC(=O)C(C)S3)cc1OCC (configuration not stated)	i	x	3	4	x
Cc1ccn2c(-c3csc(NCc4ccccc4)n3)c(C)nc2c1	i	100*	13	6	1
Cc1ccc(/C=C2/C(=O)ON=C2c2ccccc2)o1	i	25*	-3	-10	-14
COc1ccc(NC(=O)COC(=O)c2ccc(-n3cnnn3)cc2)cc1Cl	i	i	2	7	x
COc1ccc2c(Cl)c(C(=O)NN3CCN(C)CC3)sc2c1	i	i	-5	7	7
Cc1ccc(NC(=S)N(CCN2CCCCC2)Cc2ccco2)cc1Cl	-5.1*	i	-3	4	8
Cc1cc(N2CCOCC2)nc2ccc(NC(=S)NCCN(C)C)cc12	i	i	12	-2	52*
CC(C)(CC(=O)O)CC(=O)NNc1ncccc1C#N	i	i	-7	-4	-6
CCN(CC)C(=O)COc1ccc2oc(-c3ccco3)cc(=O)c2c1	i	i	6	8	-15
Cc1cc(C)n(C(=O)/C(C#N)=N/Nc2cc(Cl)cc(Cl)c2)n1	i	100*	11	-31	3
